Values belong to the molecule of their own block, whether it stands above or below them. Activity calls are given as the source filed them. No cut-off for these calls is given here.
Key:
Mus musculus [1] = experiment: Concentration in forebrain after intravenous injection evaluated after 5 min. at a dose of 10 mg/kg; format: functional
Outline: (§1)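 Ex vivo binding: mice were dosed iv with compound or vehicle, given either as saline or as 10% EtOH–60% propylene glycol–30% saline. Forebrains were taken at 5, 10 or 20 min, homogenized in HEPES buffer with bacitracin at pH 7.2, and incubated with 50 pM [125I]BH-CCK8s for 2 h at 22 °C. After filtration, bound radioligand was gamma-counted and read against calibration curves prepared in vehicle tissue. Detection limit was about 1 pmol/forebrain. n = 3–13.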

[2] = Pharmacokinetic parameter AUC was evaluated in saline solution at a dose of 20 mg/kg orally; format: ADME, organism-based; set-up: dose 20 mg/kg, route oral; details: in vivo, po
Outline: (§2)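 Fasted male Wistar rats, groups of 3–4, given a single oral 20 mg/kg dose in the stated vehicle. Heparinized plasma was collected from an implanted jugular-vein cannula at serial times out to 24 h, kept frozen, and assayed by validated HPLC-fluorescence. Cmax, tmax, AUC(0–∞) and terminal t1/2 were obtained by noncompartmental analysis. Values are means (%RSD).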

[3] = Maximum plasma concentration was evaluated in saline solution at a dose of 20 mg/kg orally; format: ADME, organism-based; set-up: dose 20 mg/kg, route oral; details: po; outline: as §2
[4] = Maximum plasma concentration was evaluated in Hp-beta-CD solution at a dose of 20 mg/kg orally; format: ADME, organism-based; set-up: dose 20 mg/kg, route oral; details: po; outline: as §2
Mus musculus [5] = experiment: Concentration in forebrain after intravenous injection evaluated after 10 min. at a dose of 10 mg/kg; Below low level of detection; format: functional, organism-based; set-up: dose 10 mg/kg; outline: as §1
[6] = Absolute oral bioavailability was evaluated in saline solution at a dose of 20 mg/kg orally; format: ADME, organism-based; details: eutheria, in vivo
Outline: (§3)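 Fasted male Wistar rats, groups of 3–4, given a single 20 mg/kg dose po or iv in the stated vehicle. Heparinized plasma was drawn from a jugular-vein cannula at serial times out to 24 h and assayed by validated HPLC-fluorescence. Absolute bioavailability is the dose-normalized ratio of AUC after po dosing to AUC after iv dosing.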

[7] = Absolute oral bioavailability was evaluated in Hp-beta-CD solution at a dose of 20 mg/kg orally; format: ADME, organism-based; details: eutheria, in vivo; outline: as §3
[8] = Pharmacokinetic parameter AUC was evaluated in Hp-beta-CD solution; format: ADME; outline: as §2
[9] = Pharmacokinetic parameter tmax was evaluated in Hp-beta-CD solution at a dose of 20 mg/kg orally; format: ADME, organism-based; set-up: dose 20 mg/kg, route oral; details: in vivo, po; outline: as §2
Mus musculus [10] = experiment: Concentration in forebrain after intravenous injection evaluated after 20 min. at a dose of 10 mg/kg; format: functional; outline: as §1
[11] = Pharmacokinetic parameter tmax was evaluated in saline solution at a dose of 20 mg/kg orally; format: ADME, organism-based; set-up: dose 20 mg/kg, route oral; details: in vivo, po; outline: as §2
Mus musculus [12] = experiment: Concentration in forebrain after 10 min of injection at a concentration of 1 mg/kg, iv in mice; format: functional; outline: as §1
[13] = Pharmacokinetic parameter Tmax was evaluated in 0.5% methylcellulose suspension; details: in vivo
[14] = Pharmacokinetic parameter AUC evaluated in 0.5% methylcellulose suspension at a dose of 20 mg/kg orally; format: ADME, organism-based; set-up: dose 20 mg/kg, route oral; details: in vivo, po; outline: as §2
[15] = Absolute oral bioavailability was evaluated in 0.5% methylcellulose suspentionat a dose of 20 mg/kg orally; format: ADME, organism-based; details: eutheria, in vivo; outline: as §3
[16] = Pharmacokinetic parameter half-life was evaluated in 100% PEG solution at a dose of 20 mg/kg orally; format: ADME, organism-based; set-up: dose 20 mg/kg, route oral; details: in vivo, po; outline: as §2
Mus musculus [17] = experiment: Concentration in forebrain after 20 min of injection at a concentration of 1 mg/kg, iv in mice; format: functional; outline: as §1
[18] = Pharmacokinetic parameter tmax was evaluated in 100% PEG solution at a dose of 20 mg/kg orally; format: ADME, organism-based; set-up: dose 20 mg/kg, route oral; details: in vivo, po; outline: as §2
[19] = Pharmacokinetic parameter half-life was evaluated in 10% PEG suspension at a dose of 20 mg/kg orally; format: ADME, organism-based; set-up: dose 20 mg/kg, route oral; details: in vivo, po; outline: as §2
[20] = Maximum plasma concentration was evaluated in 100% of PEG solution at a dose of 20 mg/kg orally; format: ADME, organism-based; set-up: dose 20 mg/kg, route oral; details: po; outline: as §2
[21] = Pharmacokinetic parameter tmax was evaluated in 10% PEG suspension at a dose of 20 mg/kg orally; format: ADME, organism-based; set-up: dose 20 mg/kg, route oral; details: in vivo, po; outline: as §2
[22] = Pharmacokinetic parameter tmax was evaluated in HP-beta-CD solution at a dose of 20 mg/kg orally; format: ADME, organism-based; set-up: dose 20 mg/kg, route oral; details: in vivo, po; outline: as §2
[23] = Pharmacokinetic parameter half-life evaluated in HP-beta-CD solution at a dose of 20 mg/kg orally; format: ADME, organism-based; set-up: dose 20 mg/kg, route oral; details: in vivo, po; outline: as §2
[24] = Pharmacokinetic parameter AUC was evaluated in 100% PEG solution at a dose of 20 mg/kg orally; format: ADME, organism-based; set-up: dose 20 mg/kg, route oral; details: in vivo, po; outline: as §2
[25] = target: T1, Cholecystokinin receptor type A (Rattus norvegicus, UniProt P30551); experiment: Inhibitory concentration against radioligand [125I]Bolton-Hunter labeled CCK-8 to cholecystokinin type A receptor in the rat pancreas
T1 sequence (P30551 whole entry): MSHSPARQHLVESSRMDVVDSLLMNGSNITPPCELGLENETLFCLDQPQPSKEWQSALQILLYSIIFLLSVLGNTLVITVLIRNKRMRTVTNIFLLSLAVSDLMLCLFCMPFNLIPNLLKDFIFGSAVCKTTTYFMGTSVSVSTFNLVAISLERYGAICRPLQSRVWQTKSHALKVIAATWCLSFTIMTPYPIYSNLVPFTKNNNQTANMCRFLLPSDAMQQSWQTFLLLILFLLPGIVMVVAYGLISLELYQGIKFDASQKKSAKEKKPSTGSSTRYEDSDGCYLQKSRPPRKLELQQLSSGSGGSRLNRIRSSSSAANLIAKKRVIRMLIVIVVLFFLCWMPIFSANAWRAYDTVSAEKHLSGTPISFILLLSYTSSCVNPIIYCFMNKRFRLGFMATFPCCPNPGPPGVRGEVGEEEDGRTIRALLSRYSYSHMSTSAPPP

[26] = Pharmacokinetic parameter half-life was evaluated in 0.5% methylcellulose suspension at a dose of 20 mg/kg orally; format: ADME, organism-based; set-up: dose 20 mg/kg, route oral; details: in vivo, po; outline: as §2
Mus musculus [27] = experiment: Concentration in forebrain after 5 min of injection at a concentration of 1 mg/kg, iv in mice; format: functional; outline: as §1
[28] = Maximum plasma concentration was evaluated in 0.5% methylcellulose suspension at a dose of 20 mg/kg orally; format: ADME, organism-based; set-up: dose 20 mg/kg, route oral; details: po; outline: as §2
[29] = Absolute oral bioavailability was evaluated in 10% PEG suspension at a dose of 20 mg/kg orally; format: ADME, organism-based; details: eutheria, in vivo; outline: as §3
[30] = Pharmacokinetic parameter AUC was evaluated in 10% PEG suspension at a dose of 20 mg/kg orally; format: ADME, organism-based; set-up: dose 20 mg/kg, route oral; details: in vivo, po; outline: as §2
[31] = Pharmacokinetic parameter AUC was evaluated in HP-beta-CD solution at a dose of 20 mg/kg orally; format: ADME, organism-based; set-up: dose 20 mg/kg, route oral; details: in vivo, po; outline: as §2
[32] = Maximum plasma concentration was evaluated in 10% of PEG suspension at a dose of 20 mg/kg orally; format: ADME, organism-based; set-up: dose 20 mg/kg, route oral; details: po; outline: as §2
[33] = Maximum plasma concentration was evaluated in HP-beta-CD solution at a dose of 20 mg/kg orally; format: ADME, organism-based; set-up: dose 20 mg/kg, route oral; details: po; outline: as §2
[34] = Absolute oral bioavailability was evaluated in 100% PEG solution; format: ADME, organism-based; details: eutheria, in vivo; outline: as §3
[35] = Oral bioavailability (dosed in HP-beta-CD solution) (dose 20 mg/kg p.o.); format: ADME, organism-based; details: eutheria, in vivo; outline: as §3

AUC [2]: 134 ng·h/mL | Cmax [3]: 32 ng/mL | Cmax [4]: 5 ng/mL | bioavailability [6]: 3.2% | bioavailability [7]: < 1% | AUC [8]: 2.3 ng·h/mL | Tmax [9]: 0.25 h | Tmax [11]: 2.3 h
SMILES: C[C@](Cc1c[nH]c2ccccc12)(NC(=O)OC1[C@H]2C[C@@H]3C[C@@H](C[C@H]1C3)C2)C(=O)NC[C@H](NC(=O)CCC(=O)O)c1ccccc1 (stereo not given in full) [CI-988]
Brain level (Mus musculus [1]): 10 pmol/forebrain | Brain level (Mus musculus [5]): inactive | Brain level (Mus musculus [10]): 8 pmol/forebrain

Tmax [13]: 3 h | AUC [14]: 673 ng·h/mL | bioavailability [15]: 8.9% | half-life [16]: 1.3 h | Tmax [18]: 1 h | half-life [19]: 1.1 h | Cmax [20]: 219 ng/mL | Tmax [21]: 3.5 h | Tmax [22]: 1.8 h | half-life [23]: 0.9 h | AUC [24]: 724 ng·h/mL | IC50 [25]: 2900 nM | half-life [26]: 1 h | Cmax [28]: 185 ng/mL | bioavailability [29]: 13% | AUC [30]: 953 ng·h/mL | AUC [31]: 2130 ng·h/mL | Cmax [32]: 203 ng/mL | Cmax [33]: 756 ng/mL | bioavailability [34]: 9.6% | bioavailability [35]: 28%
SMILES: C[C@](Cc1c[nH]c2ccccc12)(NC(=O)OC1C2CC3CC(C2)CC1C3)C(=O)N[C@@H]1CCCC[C@H]1O (stereo not given in full)
Brain level (Mus musculus [12]): 154 pmol/forebrain | Brain level (Mus musculus [17]): 166 pmol/forebrain | Brain level (Mus musculus [27]): 177 pmol/forebrain

Reference: ChEMBL document CHEMBL1131203, “Second generation "peptoid" CCK-B receptor antagonists: identification and development of N-(adamantyloxycarbonyl)-alpha-methyl-(R)-tryptophan derivative (CI-1015) with an improved pharmacokinetic profile” (J Med Chem, 1998)
